The target of assay [1] is Photinus pyralis luciferase (Photinus pyralis, UniProt P08659). Put plainly: Firefly luciferase inhibition assay. It counts as biochemical. The settings on record: read-out: EC50 Luciferase; 10 nM Photinus pyralis luciferase, 10 μM ATP, 10 μM D-Luciferin.
Another assay deals with HEK293 cells. Put plainly: Bright-field microscopy of treated cells. The assay is classed as cell-based, human. Conditions: 48 hr, at concentrations suggested to be cytotoxic by CTG dose-response data.
Assay [2] deals with T1, CTG engineered firefly luciferase (Photuris pensylvanica, UniProt Q27757).
T1 sequence (Q27757 1-545): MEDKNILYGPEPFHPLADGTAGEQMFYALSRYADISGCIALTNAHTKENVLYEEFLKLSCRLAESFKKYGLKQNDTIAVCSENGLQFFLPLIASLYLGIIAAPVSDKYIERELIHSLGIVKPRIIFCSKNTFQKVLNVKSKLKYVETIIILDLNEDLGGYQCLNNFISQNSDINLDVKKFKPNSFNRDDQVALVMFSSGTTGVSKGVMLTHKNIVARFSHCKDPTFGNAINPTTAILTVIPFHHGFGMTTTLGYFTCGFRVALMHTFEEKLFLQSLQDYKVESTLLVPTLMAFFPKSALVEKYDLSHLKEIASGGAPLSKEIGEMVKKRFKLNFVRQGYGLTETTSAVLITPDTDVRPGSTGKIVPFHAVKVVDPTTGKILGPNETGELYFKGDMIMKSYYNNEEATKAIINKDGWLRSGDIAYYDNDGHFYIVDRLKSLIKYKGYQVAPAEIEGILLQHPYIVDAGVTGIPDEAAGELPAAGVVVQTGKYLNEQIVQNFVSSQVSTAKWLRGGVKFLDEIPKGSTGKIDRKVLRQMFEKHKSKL
The assay can be described thus: CellTiter-Glo luciferase counter-assay. Conditions: read-out: EC50 CTG Luciferase; cell-free media with CTG and ATP added as substrate. It counts as biochemical. In general terms: In ATP-based viability assays light output follows the ATP content of the culture.

Another assay has as its system HEK 293 cells. The assay can be described thus: CellTiter-Glo cytotoxicity qHTS, HEK 293. The settings on record: for cell killing of HEK 293 compared with cancer cell line KB-3–1 (in words): pan-active outliers, 12 dose-point confirmation; for EC50: read-out: EC50 HEK 293; for cell killing of HEK 293 cells (in words): 48 hr. The assay is classed as cell-based, human. A digest of the protocol:
(§1)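 HEK 293 (250 cells/well) or NIH 3T3 (400 cells/well) are seeded in 5 μL. Dosing: annotated library 8-pt (0.6 nM–46 μM) or 11-pt (0.8 nM–46 μM); diversity library 4-pt, mostly 115, 58, 12 and 2.3 μM; cherry-picks confirmed over 12 points, 0.3 nM–46 μM final. Incubate 48 hr at 37 °C, then read CellTiter-Glo luminescence after 10 min. Normalize to DMSO and 9.2 μM bortezomib; EC50 from a four-parameter logistic fit.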

Another assay concerns NIH 3T3 cells. Put plainly: CellTiter-Glo cytotoxicity qHTS, NIH 3T3. Conditions: for cell killing of NIH 3T3 compared with cancer cell line KB-3–1 (in words): pan-active outliers, 12 dose-point confirmation; for EC50: read-out: EC50 NIH 3T3; for cell killing of NIH 3T3 cells (in words): 48 hr. It counts as cell-based, murine. A digest of the protocol: as §1
The subject of another assay is KB 3–1 cells. Put plainly: CellTiter-Glo cytotoxicity qHTS, KB 3-1. Conditions: for EC50: read-out: EC50 KB 3–1; for cell killing of KB 3–1 cells (in words): 48 hr. It counts as cell-based, human. A digest of the protocol: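 HeLa-derived KB 3–1 cells are seeded at 500 cells/well in 5 μL. Annotated library is tested 8-pt (0.6 nM–46 μM, 1:5) or 11-pt (0.8 nM–46 μM, 1:3); cherry-picks are retested 12-pt, 0.3 nM–46 μM final. Incubate 48 hr at 37 °C, then read CellTiter-Glo luminescence after 10 min at room temperature. Normalize to DMSO and 9.2 μM bortezomib; EC50 from a four-parameter logistic fit.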

Another assay relates to CRL-7250 cells. The assay can be described thus: CellTiter-Glo cytotoxicity qHTS, CRL-7250. It counts as cell-based, human. The settings on record: for cell killing of CRL-7250 cells (in words): CellTiter-Glo, 48 hr. A digest of the protocol:
(§2)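 CRL-7250 (primary) or HaCat cells are seeded at 500 cells/well in 5 μL medium. Test compound is pin-transferred as an 8-pt series (0.6 nM–46 μM, 1:5) or an 11-pt series (0.8 nM–46 μM, 1:3). Incubate 48 hr at 37 °C and 85% humidity. Add CellTiter-Glo and read luminescence after 10 min at room temperature. Normalize to DMSO (0%) and 9.2 μM bortezomib (−100%); EC50 comes from a four-parameter logistic fit.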

In another assay the test system is HaCat cells. The assay can be described thus: CellTiter-Glo cytotoxicity qHTS, HaCat. It counts as cell-based, human. In a few lines: as §2
[3] abbreviates: CellTiter-Glo, 48 hr incubation.

Read-outs that look alike come from different tables or passages of the source.

Usually EC50 stands for the concentration at which the effect is half-maximal.

Sequence of Photinus pyralis luciferase (P08659 whole entry): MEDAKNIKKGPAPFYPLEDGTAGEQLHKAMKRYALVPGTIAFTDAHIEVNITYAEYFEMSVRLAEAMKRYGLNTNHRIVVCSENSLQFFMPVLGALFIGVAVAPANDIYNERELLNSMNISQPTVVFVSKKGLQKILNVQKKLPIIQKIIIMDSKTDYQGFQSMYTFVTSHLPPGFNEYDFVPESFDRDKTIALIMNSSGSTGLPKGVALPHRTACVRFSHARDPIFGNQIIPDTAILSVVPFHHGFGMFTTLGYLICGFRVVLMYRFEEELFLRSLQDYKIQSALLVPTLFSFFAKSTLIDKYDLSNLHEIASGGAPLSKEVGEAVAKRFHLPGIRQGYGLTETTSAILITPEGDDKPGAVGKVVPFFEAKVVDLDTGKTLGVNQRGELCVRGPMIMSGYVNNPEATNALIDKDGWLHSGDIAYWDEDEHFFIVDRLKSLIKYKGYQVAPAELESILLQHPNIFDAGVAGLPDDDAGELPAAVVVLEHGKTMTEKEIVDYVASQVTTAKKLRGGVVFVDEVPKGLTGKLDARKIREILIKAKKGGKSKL

Turning to `COc1cccc(-c2ncc3c(n2)OCCN(c2ccccc2)C3=O)c1` [NCGC00413522], the values for the EC50 in assay [1] and in assay [2] were 890 nM and 26600 nM, respectively. Further, the “cell growth by bright-field microscopy” value in the assay on HEK293 cells was “unaffected cell growth”.

Consider `Cc1nn2c(c1-c1ccccc1-c1ccccc1)N(CC1CC1)CCC2` [NCGC00420435], for which the “cell killing of HEK 293 compared with cancer cell line KB-3–1 (in words)” value in the assay with HEK 293 cells is “greater cell killing”. For the same molecule, in the assay with NIH 3T3 cells, the “cell killing of NIH 3T3 compared with cancer cell line KB-3–1 (in words)” value is on record as “greater cell killing”.

For the molecule `Cc1nn2c(c1-c1ccccc1-c1ccccc1)N(Cc1ccc(O)cc1)CCC2` [NCGC00420512], the “cell killing of HEK 293 compared with cancer cell line KB-3–1 (in words)” value in the assay with HEK 293 cells is listed as “greater cell killing”. Moreover, the “cell killing of NIH 3T3 compared with cancer cell line KB-3–1 (in words)” value with NIH 3T3 cells is “greater cell killing”.

Consider `O=C1c2cnc(-c3cc4ccccc4o3)nc2OCCN1c1ccccc1` [NCGC00413607], for which the EC50 in assay [1] is 80 nM; in assay [2], 7300 nM. Moreover, in the assay on HEK293 cells, the “cell growth by bright-field microscopy” value is given as “unaffected cell growth”.

In the case of `O=C(Nc1ccccc1)OC[C@H]1C[C@@H]2CCN1C[C@@H]2c1cc(C2CCCC2)nc(-c2ccncc2)n1` [NCGC00421344], the “potency in HEK 293 cell relative to the other two cell lines (NIH 3T3, KB 3–1)” value in the assay with HEK 293 cells (CellTiter-Glo EC50 comparison) was above 10 fold.

With `O=C(c1ccc(Cl)cc1)N1CCOCC2(CN(Cc3cc(F)cc(F)c3)C2)C1` [NCGC00419015], the results for the EC50 in the assay with HEK 293 cells (setting [3]), in the assay with KB 3–1 cells (setting [3]) and in the assay with NIH 3T3 cells (setting [3]) were 510 nM, 640 nM and 720 nM, respectively.

On to `CC(C)C[C@H](NC(=O)[C@@H](NC(=O)c1cccc(-c2ccccc2)n1)[C@@H](C)O)B(O)O` [delanzomib], for which the EC50 in the assay on CRL-7250 cells (Homo sapiens, 48 h, read-out: EC50 CRL-7250) amounted to 205 nM; with HaCat cells (Homo sapiens, HaCaT, 48 h, read-out: EC50 HaCat), 326 nM; in the assay with HEK 293 cells (Homo sapiens, HEK293, 48 h) it was 148 nM; in the assay on KB 3–1 cells (Homo sapiens, KB 3-1, 48 h), 186 nM; in the assay on NIH 3T3 cells (Mus musculus, NIH3T3, 48 h) it was 82 nM.

Consider `COc1ncc2cc(C(=O)Nc3cc(C(=O)NCc4cccc(Cl)c4)ccc3Cl)c(=O)[nH]c2n1` [TC-S7004], for which, in the assay on CRL-7250 cells, the “cell killing of CRL-7250 cells (in words)” value was “no effect”. Moreover, the “cell killing of HaCat cells (in words)” value with HaCat cells (CellTiter-Glo, 48 hr) is listed as “no effect”. In the assay on HEK 293 cells (CellTiter-Glo), the “cell killing of HEK 293 cells (in words)” value is listed as “no effect”. For the same molecule, in the assay on KB 3–1 cells (CellTiter-Glo), the “cell killing of KB 3–1 cells (in words)” value is given as “complete killing”. Also, the EC50 in the assay on KB 3–1 cells (setting [3]) is 3200 nM. In addition, the “cell killing of NIH 3T3 cells (in words)” value with NIH 3T3 cells (CellTiter-Glo) is “no effect”.

Consider `Cc1nn2c(c1-c1ccccc1Oc1ccccc1)N(Cc1ccccc1O)CCC2` [NCGC00420455], for which the “cell killing of HEK 293 compared with cancer cell line KB-3–1 (in words)” value in the assay with HEK 293 cells is “greater cell killing”. In addition, the “cell killing of NIH 3T3 compared with cancer cell line KB-3–1 (in words)” value in the assay with NIH 3T3 cells is recorded as “greater cell killing”.

As to `c1cc(-c2cnn3cc(-c4ccc(N5CCNCC5)cc4)cnc23)c2cccnc2c1` [LDN-212854], the “cell killing of CRL-7250 cells (in words)” value in the assay on CRL-7250 cells is “no effect”. Moreover, the “cell killing of HEK 293 cells (in words)” value in the assay with HEK 293 cells (CellTiter-Glo) is reported as “partial killing”. In addition, the EC50 was 16400 nM in the assay with HEK 293 cells (setting [3]) and 4100 nM in the assay with KB 3–1 cells (setting [3]). Also, the “cell killing of KB 3–1 cells (in words)” value with KB 3–1 cells (CellTiter-Glo) is recorded as “complete killing”. The “cell killing of NIH 3T3 cells (in words)” value in the assay with NIH 3T3 cells (CellTiter-Glo) is given as “no effect”.
